ChEMBL document CHEMBL4261491, “Synthesis and synergistic antifungal effects of monoketone derivatives of curcumin against fluconazole-resistant Candida spp” (Medchemcomm, 2017)
≈ marks a conversion by molar mass, not a printed value. Calls of active or inactive are those of the source. The rule behind the calls is not given here.

Key:
Candida tropicalis [1] = assay: Antifungal activity against fluconazole-resistant Candida tropicalis clinical isolate 087 at 1 ug/ml after 16 hrs by turbidity method; type: functional, organism-based
Method in brief: (§1)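 C. tropicalis 087 at 10^4 CFU ml–1 in RPMI 1640 in glass tubes. Compound (0–128 μg ml–1) and fluconazole (0–2 μg ml–1) were added alone or in combination. Tubes were shaken at 200 rpm at 30 °C for 16 h, and turbidity was inspected visually and photographed.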

Pichia kudriavzevii [2] = assay: Antifungal activity against fluconazole-resistant Candida krusei clinical isolate 2159 by broth microdilution method; type: functional
Method in brief: (§2)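 Broth microdilution per CLSI/NCCLS M27-A2 against FLC-resistant clinical isolates. MIC80 read for each compound alone and with fluconazole at 8.0 μg ml–1. C. albicans ATCC 90028 served as quality control. Curcumin was the positive control.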

Candida tropicalis [3] = assay: Antifungal activity against fluconazole-resistant Candida tropicalis clinical isolate 087 assessed as fungal growth inhibition at 0.5 ug/ml after 48 hrs; type: functional, organism-based
Method in brief: (§3)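 C. tropicalis 087 was grown in RPMI 1640 at 30 °C for 48 h with fluconazole (0.25, 0.5, 1 μg ml–1) or compound (64, 128 μg ml–1), alone or combined. OD630 was read every 8 h to build growth curves. Three independent experiments, means ± SD.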

Candida tropicalis [4] = assay: Antifungal activity against fluconazole-resistant Candida tropicalis clinical isolate 087 assessed as fungus with permeabilized membrane at 2 ug/ml after 12 hrs by propidium iodide staining-based flow cytometry (reference value: 7.22%); type: functional
Candida tropicalis [5] = assay: Antifungal activity against fluconazole-resistant Candida tropicalis clinical isolate 087 by broth microdilution method; type: functional; method in brief: as §2
Candida albicans [6] = assay: Antifungal activity against fluconazole-resistant Candida albicans clinical isolate 103 by broth microdilution method; type: functional; method in brief: as §2
[7] = Cytotoxicity against HUVEC assessed as cell viability at 16 ug/ml after 24 hrs by MTT assay relative to control; type: cell-based; settings: human, HUVEC cells; read-out: Activity
Method in brief: (§4)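 HUVECs grown in DMEM with 10% FCS and 100 μg ml–1 streptomycin, 5% CO2, 37 °C. Cells exposed to compounds at 16 and 32 μg ml–1 for 24 h, then incubated with MTT solution (5 mg ml–1) for 3 h. Optical density read at 570 nm. Viability expressed as percentage relative to drug-free control.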

Candida tropicalis [8] = assay: Synergistic antifungal activity against fluconazole-resistant Candida tropicalis clinical isolate 087 at 4 ug/ml after 16 hrs in presence of fluconazole by turbidity method; type: functional, organism-based; method in brief: as §1
Candida albicans [9] = assay: Antifungal activity against fluconazole-resistant Candida albicans clinical isolate 103 in presence of 8 ug/ml fluconazole by broth microdilution method; type: functional; method in brief: as §2
Candida tropicalis [10] = assay: Antifungal activity against fluconazole-resistant Candida tropicalis clinical isolate 087 in presence of 8 ug/ml fluconazole by broth microdilution method; type: functional; method in brief: as §2
Candida tropicalis [11] = assay: Synergistic fungicidal activity against fluconazole-resistant Candida tropicalis clinical isolate 087 at 64 to 128 ug/ml after 48 hrs in presence of 1 ug/ml fluconazole; type: functional, organism-based; method in brief: as §3
[12] = Cytotoxicity against HUVEC assessed as cell viability at 32 ug/ml after 24 hrs by MTT assay relative to control; type: cell-based; settings: human, HUVEC cells; read-out: Activity; method in brief: as §4
Candida tropicalis [13] = assay: Antifungal activity against fluconazole-resistant Candida tropicalis clinical isolate 087 assessed as fungus with permeabilized membrane at 32 ug/ml after 12 hrs by propidium iodide staining-based flow cytometry (reference value: 7.22%); type: functional
Candida tropicalis [14] = assay: Antifungal activity against fluconazole-resistant Candida tropicalis clinical isolate 087 assessed as apoptosis at 128 ug/ml after 48 hrs; type: functional, organism-based
Pichia kudriavzevii [15] = assay: Antifungal activity against fluconazole-resistant Candida krusei clinical isolate 2159 in presence of 8 ug/ml fluconazole by broth microdilution method; type: functional; method in brief: as §2
Candida tropicalis [16] = assay: Synergistic antifungal activity against fluconazole-resistant Candida tropicalis clinical isolate 087 assessed as fungus with permeabilized membrane at 32 ug/ml after 12 hrs in presence of 2 ug/ml fluconazole by propidium iodide staining-based flow cytometry (reference value: 7.22%); type: functional
Candida tropicalis [17] = assay: Antifungal activity against fluconazole-resistant Candida tropicalis clinical isolate 087 assessed as fungal growth inhibition at 64 ug/ml after 48 hrs; type: functional, organism-based; method in brief: as §3
Candida tropicalis [18] = assay: Antifungal activity against fluconazole-resistant Candida tropicalis clinical isolate 087 at 64 ug/ml after 16 hrs by turbidity method; type: functional, organism-based; method in brief: as §1
Candida tropicalis [19] = assay: Fungicidal activity against fluconazole-resistant Candida tropicalis clinical isolate 087 at 128 ug/ml after 48 hrs; type: functional, organism-based; method in brief: as §3

In the case of `OC(Cn1cncn1)(Cn1cncn1)c1ccc(F)cc1F` [FLUCONAZOLE], the Activity (Candida tropicalis [1]) is reported as “inactive”, the MIC80 (Pichia kudriavzevii [2]) is reported as 128 µg/mL (≈ 418 µM) and the “growth inhibition (GI)” value (Candida tropicalis [3]) is reported as “Active”. For the same molecule, the Activity (Candida tropicalis [4]) was 37.27%, the MIC80 (Candida tropicalis [5]) was 128 µg/mL (≈ 418 µM) and the MIC80 (Candida albicans [6]) was 128 µg/mL (≈ 418 µM).
In the case of `O=C(/C=C/c1ccc(O)c(O)c1)/C=C/c1ccc(O)c(O)c1`, the viability at 24 h, 16 ug/ml [7] is reported as 91%, the Activity (Candida tropicalis [8]) is reported as “Active” and the “fractional inhibitory concentration index (FICI)” value (Candida albicans [9]) is reported as 0.125. For the same molecule, the MIC80 (Candida albicans [9]; Candida albicans, isolate 103) was 4 µg/mL, the “fractional inhibitory concentration index (FICI)” value (Candida tropicalis [10]) was 0.125 and the MIC80 (Candida tropicalis [10]; Candida tropicalis, isolate 087) was 4 µg/mL. For the same molecule, the MIC80 (Pichia kudriavzevii [2]) was 64 µg/mL (≈ 215 µM), the Activity (Candida tropicalis [11]) was “Active” and the viability at 24 h, 32 ug/ml [12] was 75%. For the same molecule, the Activity (Candida tropicalis [13]) was 20.92%, the Activity (Candida tropicalis [14]) was “Active” and the “fractional inhibitory concentration index (FICI)” value (Pichia kudriavzevii [15]) was 0.188. The MIC80 (Pichia kudriavzevii [15]; Pichia kudriavzevii, isolate 2159) was 8 µg/mL, the Activity (Candida tropicalis [16]) was 72.79% and the “growth inhibition (GI)” value (Candida tropicalis [17]) was “Active”. The Activity (Candida tropicalis [18]) was “Active”, the MIC80 (Candida tropicalis [5]) was 64 µg/mL (≈ 215 µM) and the MIC80 (Candida albicans [6]) was 64 µg/mL (≈ 215 µM). For the same molecule, the Activity (Candida tropicalis [19]) was “Active”.
